In ChEMBL document CHEMBL2406919, “On the antibiotic and antifungal activity of pestalone, pestalachloride A, and structurally related compounds” (2013):
≈ marks a conversion by molar mass, not a printed value.

Experiments:
Type in all cases: functional
[1] = Antifungal activity against Pyrenophora teres after 3 to 5 days by photometric method
How it was run: (§1)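 Test compound in methanol with alkylaryl polyglycol ether emulsifier was dried in wells, then liquid potato dextrose medium with spores or mycelium of the test organism was added. Incubated 3−5 days shaking at 20 °C, 85% relative humidity. Growth was taken as the change in extinction at 620 nm before and after incubation. ED₅₀ (50% growth inhibition, ppm = μg/mL) came from a dose−response curve against untreated control.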

[2] = test system: Staphylococcus aureus; assay: Antimicrobial activity against hospital acquired vancomycin-intermediate Staphylococcus aureus Mu50 after 24 hrs by microdilution method; conditions: Mu50, 24 h
How it was run: (§2)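 CLSI broth microdilution (M7-A6) with 2-fold serial compound dilutions in Mueller–Hinton broth. Inoculum 10⁵ cfu/mL. Strains came from NARSA, stored at −70 °C and revived on Mueller–Hinton agar days before testing. After 24 h at 37 °C, MIC read as the lowest concentration preventing visible growth. Vancomycin served as control.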

[3] = test system: Alternaria mali; assay: Antifungal activity against Alternaria mali after 3 to 5 days by photometric method; conditions: read-out: ED50 (the source's name); how it was run: as §1
[4] = test system: Zymoseptoria tritici; assay: Antifungal activity against Septoria tritici after 3 to 5 days by photometric method; conditions: read-out: ED50 (the source's name); how it was run: as §1
[5] = Antifungal activity against Phytophthora cryptogea after 3 to 5 days by photometric method; how it was run: as §1
[6] = test system: Botrytis cinerea; assay: Antifungal activity against Botrytis cinerea after 3 to 5 days by photometric method; conditions: read-out: ED50 (the source's name); how it was run: as §1
[7] = test system: Fusarium graminearum; assay: Antifungal activity against Gibberella zeae after 3 to 5 days by photometric method; conditions: read-out: ED50 (the source's name)
How it was run: (§3)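 Test compound in methanol with alkylaryl polyglycol ether emulsifier dried into wells. Liquid potato dextrose medium holding spores or mycelium of the fungus added. OD620 read before and after 3–5 days shaking at 20 °C, 85% relative humidity. ΔOD against untreated control fitted to a dose–response curve; ED50 (50% growth inhibition) given in ppm (μg/mL).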

[8] = test system: Pyricularia oryzae; assay: Antifungal activity against Pyricularia oryzae after 3 to 5 days by photometric method; conditions: read-out: ED50 (the source's name); how it was run: as §3
[9] = test system: Pythium aphanidermatum; assay: Antifungal activity against Pythium aphanidermatum after 3 to 5 days by photometric method; conditions: read-out: ED50 (the source's name); how it was run: as §1
[10] = test system: Bacillus subtilis; assay: Antimicrobial activity against Bacillus subtilis 168 after 24 hrs by broth microdilution method; conditions: subsp. subtilis str. 168 
How it was run: (§4)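 CLSI broth microdilution with 2-fold serial compound dilutions in half-concentrated Mueller−Hinton broth. Inoculum was 10⁵ cfu/mL. After 24 h at 37 °C, MIC was read as the lowest concentration inhibiting visible growth.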

[11] = test system: Staphylococcus aureus; assay: Antimicrobial activity against methicillin-resistant Staphylococcus aureus LT-1334 after 24 hrs by microdilution method; conditions: LT-1334, 24 h
How it was run: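 Broth microdilution per CLSI with 2-fold serial compound dilutions. Growth and testing in half-concentrated Mueller–Hinton broth, inoculum 10⁵ cfu/mL. MIC read after 24 h at 37 °C as the lowest concentration inhibiting visible growth.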

[12] = test system: Staphylococcus aureus; assay: Antimicrobial activity against Staphylococcus aureus ATCC 29213 after 24 hrs by microdilution method; conditions: ATCC 29213, 24 h
How it was run: (§5)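 CLSI (M7-A6) broth microdilution with 2-fold serial compound dilutions in Mueller−Hinton broth. Inoculum was 10⁵ cfu/mL, with vancomycin as control. After 24 h at 37 °C, MIC was read as the lowest concentration inhibiting visible growth.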

[13] = test system: Aspergillus niger; assay: Antifungal activity against Aspergillus niger after 3 to 5 days by photometric method; conditions: read-out: ED50 (the source's name); how it was run: as §1
[14] = Antifungal activity against Ustilago avenae after 3 to 5 days by photometric method; how it was run: as §1
[15] = Antifungal activity against Trametes versicolor after 3 to 5 days by photometric method; how it was run: as §1
[16] = test system: Fusarium culmorum; assay: Antifungal activity against Fusarium culmorum after 3 to 5 days by photometric method; conditions: read-out: ED50 (the source's name); how it was run: as §1
[17] = Antifungal activity against Leptosphaeria nodorum after 3 to 5 days by photometric method; how it was run: as §1
[18] = test system: Phytophthora infestans; assay: Antifungal activity against Phytophthora infestans after 3 to 5 days by photometric method; conditions: read-out: ED50 (the source's name); how it was run: as §3
[19] = test system: Staphylococcus aureus; assay: Antimicrobial activity against Staphylococcus aureus SG511 after 24 hrs by broth microdilution method; conditions: SG511, 24 h; how it was run: as §4
[20] = test system: Staphylococcus aureus; assay: Antimicrobial activity against epidemic community acquired methicillin-resistant Staphylococcus aureus USA300 after 24 hrs by microdilution method; conditions: USA300, 24 h; how it was run: as §2
[21] = test system: Pseudomonas fluorescens; assay: Antifungal activity against Pseudomonas fluorescens after 3 to 5 days by photometric method; conditions: read-out: ED50 (the source's name); how it was run: as §1
[22] = test system: Staphylococcus aureus; assay: Antimicrobial activity against community acquired Staphylococcus aureus MW2 after 24 hrs by microdilution method; conditions: MW2, 24 h; how it was run: as §5

Compound: COc1c(Cl)c(C)c(Cl)c(O)c1C(=O)c1c(C=O)c(O)cc(O)c1CC=C(C)C [PESTALONE]
- ED50 [1]: 2.2 µg/mL (≈ 5.01 µM)
- MIC [2]: 10 µg/mL (≈ 22.8 µM)
- EC50 [3]: 22.4 µg/mL (≈ 51 µM)
- EC50 [4]: 26.7 µg/mL (≈ 60.8 µM)
- ED50 [5]: 33.9 µg/mL (≈ 77.2 µM)
- EC50 [6]: > 50 µg/mL
- EC50 [7]: > 50 µg/mL
- EC50 [8]: 28.6 µg/mL (≈ 65.1 µM)
- EC50 [9]: > 50 µg/mL
- MIC [10]: 1.6 µg/mL (≈ 3.64 µM)
- MIC [11]: 6.25 µg/mL (≈ 14.2 µM)
- MIC [12]: 16 µg/mL (≈ 36.4 µM)
- EC50 [13]: > 50 µg/mL
- ED50 [14]: > 50 µg/mL
- ED50 [15]: > 50 µg/mL
- EC50 [16]: 0.12 µg/mL (≈ 0.273 µM)
- ED50 [17]: 22.4 µg/mL (≈ 51 µM)
- EC50 [18]: > 50 µg/mL
- MIC [19]: 3.1 µg/mL (≈ 7.06 µM)
- MIC [20]: 10 µg/mL (≈ 22.8 µM)
- EC50 [21]: > 50 µg/mL

Compound: COc1cc(OC)c(CC=C(C)C)c(C(=O)c2c(OC)c(Cl)c(C)c(Cl)c2OC)c1Br
- ED50 [1]: > 50 µg/mL
- EC50 [3]: > 50 µg/mL
- EC50 [4]: > 50 µg/mL
- ED50 [5]: > 50 µg/mL
- EC50 [6]: > 50 µg/mL
- EC50 [7]: > 50 µg/mL
- EC50 [8]: > 50 µg/mL
- EC50 [9]: > 50 µg/mL
- EC50 [13]: > 50 µg/mL
- ED50 [14]: > 50 µg/mL
- ED50 [15]: > 50 µg/mL
- EC50 [16]: > 50 µg/mL
- ED50 [17]: > 50 µg/mL
- EC50 [18]: > 50 µg/mL
- EC50 [21]: > 50 µg/mL

Compound: COc1c(Cl)c(C)c(Cl)c(O)c1C1c2c(CC=C(C)C)c(O)cc(O)c2C(=O)N1C (racemic)
- MIC [22]: > 50 µg/mL
- MIC [12]: > 50 µg/mL

Compound: COc1c(Cl)c(C)c(Cl)c(O)c1C(=O)c1cc(O)cc(O)c1CC=C(C)C [DEFORMYL-PESTALONE]
- MIC [2]: 5 µg/mL (≈ 12.2 µM)
- MIC [20]: 5 µg/mL (≈ 12.2 µM)

Compound: COc1c(Cl)c(C)c(Cl)c(O)c1C(=O)c1c(Br)c(O)cc(O)c1Br
- ED50 [1]: > 50 µg/mL
- MIC [2]: 30 µg/mL (≈ 59.9 µM)
- EC50 [3]: > 50 µg/mL
- EC50 [4]: > 50 µg/mL
- ED50 [5]: > 50 µg/mL
- EC50 [6]: > 50 µg/mL
- EC50 [7]: > 50 µg/mL
- EC50 [8]: > 50 µg/mL
- EC50 [13]: > 50 µg/mL
- ED50 [14]: > 50 µg/mL
- ED50 [15]: > 50 µg/mL
- EC50 [16]: 0.014 µg/mL (≈ 0.0279 µM)
- ED50 [17]: > 50 µg/mL
- EC50 [18]: > 50 µg/mL
- MIC [20]: 30 µg/mL (≈ 59.9 µM)
- EC50 [21]: > 50 µg/mL

Compound: COc1cc(OC)c(Br)c(C(=O)c2c(OC)c(Cl)c(C)c(Cl)c2OC)c1Br
- ED50 [1]: 42 µg/mL (≈ 77.3 µM)
- EC50 [3]: > 50 µg/mL
- EC50 [4]: > 50 µg/mL
- ED50 [5]: > 50 µg/mL
- EC50 [6]: > 50 µg/mL
- EC50 [7]: > 50 µg/mL
- EC50 [8]: 12.6 µg/mL (≈ 23.2 µM)
- EC50 [9]: > 50 µg/mL
- EC50 [13]: > 50 µg/mL
- ED50 [14]: > 50 µg/mL
- ED50 [15]: > 50 µg/mL
- EC50 [16]: 2.2 µg/mL (≈ 4.05 µM)
- ED50 [17]: > 50 µg/mL
- EC50 [21]: > 50 µg/mL

Compound: COc1c(Cl)c(C)c(Cl)c(O)c1C1OC(=O)c2c(O)cc(O)c(CC=C(C)C)c21 (racemic) [RAC-PESTALALACTONE]
- ED50 [1]: 4.3 µg/mL (≈ 9.79 µM)
- EC50 [3]: > 50 µg/mL
- EC50 [4]: > 50 µg/mL
- ED50 [5]: 18.9 µg/mL (≈ 43 µM)
- EC50 [6]: > 50 µg/mL
- EC50 [7]: > 50 µg/mL
- EC50 [8]: > 50 µg/mL
- EC50 [9]: > 50 µg/mL
- EC50 [13]: > 50 µg/mL
- ED50 [14]: > 50 µg/mL
- ED50 [15]: 13.1 µg/mL (≈ 29.8 µM)
- EC50 [16]: > 50 µg/mL
- ED50 [17]: > 50 µg/mL
- MIC [20]: 25 µg/mL (≈ 56.9 µM)
- EC50 [21]: > 50 µg/mL

Compound: COc1c(Cl)c(C)c(Cl)c(O)c1C1c2c(CC=C(C)C)c(O)cc(O)c2C(=O)N1Cc1ccccc1 (racemic)
- MIC [22]: > 50 µg/mL
- MIC [12]: > 50 µg/mL

Compound: CN[C@H](CC(C)C)C(=O)N[C@H]1C(=O)N[C@@H](CC(N)=O)C(=O)N[C@H]2C(=O)N[C@H]3C(=O)N[C@H](C(=O)N[C@H](C(=O)O)c4cc(O)cc(O)c4-c4cc3ccc4O)[C@H](O)c3ccc(c(Cl)c3)Oc3cc2cc(c3O[C@@H]2O[C@H](CO)[C@@H](O)[C@H](O)[C@H]2O[C@H]2C[C@](C)(N)[C@H](O)[C@H](C)O2)Oc2ccc(cc2Cl)[C@H]1O [VANCOMYCIN]
- MIC [20]: 0.25 µg/mL (≈ 0.173 µM)

Compound: COc1cc(OC)c(CC=C(C)C)c(C(=O)c2c(O)c(Cl)c(C)c(Cl)c2OC)c1C=O
- ED50 [1]: 5.4 µg/mL (≈ 11.6 µM)
- MIC [2]: 15 µg/mL (≈ 32.1 µM)
- EC50 [3]: > 50 µg/mL
- EC50 [4]: > 50 µg/mL
- ED50 [5]: > 50 µg/mL
- EC50 [6]: > 50 µg/mL
- EC50 [7]: > 50 µg/mL
- EC50 [8]: 5 µg/mL (≈ 10.7 µM)
- EC50 [9]: 44.4 µg/mL (≈ 95 µM)
- EC50 [13]: > 50 µg/mL
- ED50 [14]: > 50 µg/mL
- ED50 [15]: > 50 µg/mL
- EC50 [16]: 1.2 µg/mL (≈ 2.57 µM)
- ED50 [17]: 22.5 µg/mL (≈ 48.1 µM)
- MIC [20]: 10 µg/mL (≈ 21.4 µM)
- EC50 [21]: > 50 µg/mL

Compound: COc1c(Cl)c(C)c(Cl)c(O)c1C1NC(=O)c2c(O)cc(O)c(CC=C(C)C)c21 (racemic) [PESTALACHLORIDE A]
- ED50 [1]: 33.1 µg/mL (≈ 75.5 µM)
- MIC [22]: 10 µg/mL (≈ 22.8 µM)
- EC50 [3]: > 50 µg/mL
- EC50 [4]: > 50 µg/mL
- ED50 [5]: > 50 µg/mL
- EC50 [6]: > 50 µg/mL
- EC50 [7]: > 50 µg/mL
- EC50 [8]: > 50 µg/mL
- EC50 [9]: > 50 µg/mL
- MIC [12]: 10 µg/mL (≈ 22.8 µM)
- EC50 [13]: > 50 µg/mL
- ED50 [14]: > 50 µg/mL
- ED50 [15]: > 50 µg/mL
- EC50 [16]: 31.9 µg/mL (≈ 72.8 µM)
- ED50 [17]: > 50 µg/mL
- EC50 [18]: > 50 µg/mL
- EC50 [21]: > 50 µg/mL

Compound: COc1c(Cl)c(C)c(Cl)c(O)c1C(=O)c1cc(O)cc2c1CCC(C)(C)O2
- MIC [2]: 7 µg/mL (≈ 17 µM)
- MIC [20]: 7 µg/mL (≈ 17 µM)
